1 compound from ChEMBL document CHEMBL1255259, “Phosphorothioate-modified oligodeoxynucleotides inhibit human cytomegalovirus replication by blocking virus entry” (Antimicrob Agents Chemother, 2008) can be followed below.

In general, IC50 refers to the concentration that inhibits the measured activity by half. In general, IC90 refers to the point of the concentration-response curve where the effect stands at 90%. Usually CC50 stands for the concentration giving 50% cytotoxicity.

For one series, the system named is unidentified adenovirus. As to the kind of experiment: Antimicrobial activity against unidentified adenovirus infected in compound pretreated HELF assessed as inhibition of viral replication. The series is classed as functional, organism-based. The essentials: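 HELF pretreated 1 h with ODN (0.1 or 1 μM), infected with an adenovirus clinical isolate (MOI 1); ODN kept after 2 h adsorption. Harvest at 4 days p.i., sonication, plaque titration on HELF. Means ± SD, three experiments.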

For series [1], the system named is Human betaherpesvirus 5. In words: Antimicrobial activity against Human cytomegalovirus AD169 infected in 1 uM compound pretreated HELF assessed as inhibition of viral replication measured after 6 days post-infection. The series is classed as functional, organism-based. The essentials:
(§1)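 HELF pretreated with ODN 1 h before infection with HCMV AD169 (MOI 1); ODN kept in medium after 2 h adsorption at 37°C. At 6 days p.i., cells plus supernatants sonicated and titrated by plaque assay on HELF; plaques counted microscopically, expressed as PFU/ml (log10) or % of control. IC50/IC90 by linear regression; duplicate wells, three independent experiments, means ± SD.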

Series [2] deals with Human betaherpesvirus 5. In words: Antimicrobial activity against Human cytomegalovirus AD169 infected in 0.1 uM compound pretreated HELF assessed as inhibition of viral replication measured after 6 days post-infection. The series is classed as functional, organism-based. In a few lines:
as §1

Series [3] has as its system Human alphaherpesvirus 1. In words: Antimicrobial activity against Human herpesvirus 1 infected in compound pretreated HELF assessed as inhibition of viral replication at 0.1 uM. The series is classed as functional, organism-based. The essentials:
(§2)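 HELF pretreated with ODN (0.1 or 1 μM) 1 h before infection with a clinical HSV-1 isolate at MOI 0.1; ODN kept in medium after 2 h adsorption. Harvest at 48 h p.i., sonication, plaque titration on Vero cells. Means ± SD of three independent experiments.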

Series [4] can be described thus: Cytotoxicity against HELF assessed as cell viability by MTT assay after 6 days at <=10 uM. The series is classed as cell-based. The conditions noted are these: human, 144 h. In a few lines: (§3)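 HELF exposed to rising ODN concentrations (up to 10 μM) for 6 days; viable cells measured by MTT. CC50 taken as concentration that cuts viability to 50%.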
The subject of series [5] is Human betaherpesvirus 5. In words: Antimicrobial activity against Human cytomegalovirus AD169 infected in HELF assessed as inhibition of viral replication at 1 uM measured after 6 days post-infection. The series is classed as functional, organism-based.
Series [6] relates to Human betaherpesvirus 5. As to the kind of experiment: Antimicrobial activity against 0.1 uM compound pretreated Human cytomegalovirus AD169 infected in HELF assessed as reduction in viral titer at 4 degC. The series is classed as functional, organism-based. In a few lines: (§4)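 HCMV AD169 (10^4 PFU) incubated with ODN at 0.1 μM at 4 or 37°C for various times; samples then diluted to bring ODN below an antivirally active level; residual infectivity titrated by plaque assay on HELF. Means ± SD of three independent experiments.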

The test system of series [7] is Human betaherpesvirus 5. As to the kind of experiment: Antimicrobial activity against Human cytomegalovirus TB40 expressing EGPF tagged UL32 infected in HELF assessed as inhibition of inhibition of viral adsorption at 0.1 uM after 2 hrs by fluorescence microscopy. The series is classed as functional, organism-based. In a few lines: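 Prechilled HELF on coverslips exposed to ODN (0.1 μM) or heparin (30 μg/ml) 1 h at 4°C, then infected with HCMV TB40 UL32-EGFP (MOI 20) 2 h at 4°C to permit attachment only. Washed in ice-cold PBS, fixed in 4% formaldehyde, propidium iodide counterstain; green virions imaged by confocal fluorescence microscopy. Done twice.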

Series [8] deals with Human betaherpesvirus 5. In words: Antimicrobial activity against 0.1 uM compound pretreated Human cytomegalovirus AD169 infected in HELF assessed as reduction in viral titer 37 degC. The series is classed as functional, organism-based. In a few lines: as §4
The test system of series [9] is Human betaherpesvirus 5. In words: Antimicrobial activity against Human cytomegalovirus AD169 infected in compound pretreated HELF assessed as inhibition of viral replication measured after 6 days post-infection. As to conditions: Human betaherpesvirus 5, AD169, HELF. The series is classed as functional, organism-based. The essentials: as §1
Series [10] can be described thus: Cytotoxicity against HELF assessed as cell viability after 6 days by MTT assay. The conditions noted are these: human, HELF cells. The series is classed as cell-based. In a few lines: as §3
Series [11] relates to Vesicular stomatitis Indiana virus. As to the kind of experiment: Antimicrobial activity against Vesicular stomatitis Indiana virus infected in compound pretreated HELF assessed as inhibition of viral replication. The series is classed as functional, organism-based. The essentials: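 HELFs exposed to ODN (0.1 or 1 μM) for 1 h, then infected with VSV serotype Indiana at MOI 1 (2 h adsorption, 37°C). ODN kept in the medium until 48 h p.i. Cells and supernatants were pooled, sonicated and titrated by plaque assay on HELFs. Data are means ± standard deviations of three independent experiments, duplicate wells.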

Series [12] deals with Human betaherpesvirus 5. As to the kind of experiment: Antimicrobial activity against Human cytomegalovirus AD169 infected in HELF assessed as inhibition of viral replication at 0.1 uM measured after 6 days post-infection. The series is classed as functional, organism-based.
The subject of series [13] is Human alphaherpesvirus 1. In words: Antimicrobial activity against Human herpesvirus 1 infected in compound pretreated HELF assessed as inhibition of viral replication at 1 uM. The series is classed as functional, organism-based. In a few lines: as §2

The structures appear in SMILES notation. Calls of active or inactive are those of the source. No cut-off for these calls is given here.

In the case of `Cc1cn([C@H]2C[C@H](OP(O)(O)=S)[C@@H](COP(O)(=S)O[C@H]3C[C@H](n4cc(C)c(=O)[nH]c4=O)O[C@@H]3COP(O)(=S)O[C@H]3[C@@H](O)[C@H](n4cnc5c(=O)[nH]c(N)nc54)O[C@@H]3COP(O)(=S)O[C@H]3[C@@H](O)[C@H](n4ccc(N)nc4=O)O[C@@H]3COP(O)(=S)O[C@H]3C[C@H](n4cc(C)c(=O)[nH]c4=O)O[C@@H]3COP(O)(=S)O[C@H]3[C@@H](O)[C@H](n4cnc5c(=O)[nH]c(N)nc54)O[C@@H]3COP(O)(=S)O[C@H]3C[C@H](n4cc(C)c(=O)[nH]c4=O)O[C@@H]3COP(O)(=S)O[C@H]3C[C@H](n4cc(C)c(=O)[nH]c4=O)O[C@@H]3COP(O)(=S)O[C@H]3C[C@H](n4cc(C)c(=O)[nH]c4=O)O[C@@H]3COP(O)(=S)O[C@H]3C[C@H](n4cc(C)c(=O)[nH]c4=O)O[C@@H]3COP(O)(=S)O[C@H]3[C@@H](O)[C@H](n4cnc5c(=O)[nH]c(N)nc54)O[C@@H]3COP(O)(=S)O[C@H]3[C@@H](O)[C@H](n4ccc(N)nc4=O)O[C@@H]3COP(O)(=S)O[C@H]3C[C@H](n4cc(C)c(=O)[nH]c4=O)O[C@@H]3COP(O)(=S)O[C@H]3[C@@H](O)[C@H](n4cnc5c(=O)[nH]c(N)nc54)O[C@@H]3COP(O)(=S)O[C@H]3C[C@H](n4cc(C)c(=O)[nH]c4=O)O[C@@H]3COP(O)(=S)O[C@H]3C[C@H](n4cc(C)c(=O)[nH]c4=O)O[C@@H]3COP(O)(=S)O[C@H]3[C@@H](O)[C@H](n4cnc5c(=O)[nH]c(N)nc54)O[C@@H]3COP(O)(=S)O[C@H]3[C@@H](O)[C@H](n4ccc(N)nc4=O)O[C@@H]3COP(O)(=S)O[C@H]3C[C@H](n4cc(C)c(=O)[nH]c4=O)O[C@@H]3COP(O)(=S)O[C@H]3[C@@H](O)[C@H](n4cnc5c(=O)[nH]c(N)nc54)O[C@@H]3COP(O)(=S)O[C@H]3[C@@H](O)[C@H](n4ccc(N)nc4=O)O[C@@H]3COP(O)(=S)O[C@H]3C[C@H](n4cc(C)c(=O)[nH]c4=O)O[C@@H]3CO)O2)c(=O)[nH]c1=O` (stereo not given in full), the inhibition entry in the series on unidentified adenovirus, in the series with Human alphaherpesvirus 1 [3], in the series on Human betaherpesvirus 5 [5], in the series on Human betaherpesvirus 5 [6], in the series on Human betaherpesvirus 5 [7] and in the series with Human betaherpesvirus 5 [8] was “inactive” each time. Also, the inhibition result (in series [11]; with Human betaherpesvirus 5 [12]; with Human alphaherpesvirus 1 [13]) was “inactive” throughout. Also, the inhibition result in the series with Human betaherpesvirus 5 [1] and with Human betaherpesvirus 5 [2] was “Active” in each case. For the same compound, the Activity result in series [4] is recorded as “Non-toxic”. Besides, the IC50 in the series on Human betaherpesvirus 5 [9] came out at 0.2 µM. For the same compound, the IC90 with Human betaherpesvirus 5 [9] turned out to be 4 µM. Also, the CC50 at 144 h in series [10] is above 10 µM.
